Screening results as filed in PubChem BioAssay.
PfGluPho inh = PfG6PD enzyme inhibitors, primary screen, biochemical, fluorescence intensity, uHTS. AID 504690, 2011. PfGluPho enzyme, NADPH resazurin-diaphorase fluorescence. 350,000 compounds, 0.78% hits. inhibition, % at 20 µM;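 active means inhibition reaching at least a set limit at 20 µM in the primary screen, cut at about 59% in these data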;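 further: 0% = DMSO wells with substrate and 100% = DMSO wells lacking glucose-6-phosphate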
M18AAP inhibitor = PfM18AAP inhibitors, malaria aminopeptidase, primary screen, biochemical, QFRET, recombinant enzyme. H-Glu-NHMec fluorogenic cleavage. AID 1822, 2009. M18 aspartyl aminopeptidase (Plasmodium falciparum 3D7). 290,000 compounds, 1.2% hits. inhibition, % at 7.35 µM;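 active means inhibition above the campaign mean inhibition over all tested compounds plus 3 SD, cut at about 28% in these data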;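 further: 0% = plate median of test compound wells and 100% = 2 mM ZnCl2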
HKDC1 inhibitor = HKDC1 hexokinase inhibitors, primary screen, biochemical, fluorescence, uHTS | AID 493160, 2011 | inhibition, % at 20 µM | recombinant HKDC1, G6PDH/diaphorase resazurin coupled fluorescence | 340,000 compounds, 0.16% hits | Q2TB90;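 active means inhibition above about 35% when tested at 20 µM, limit read from the data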;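 further: plate controls were DMSO wells with enzyme for no effect and DMSO wells lacking enzyme for full effect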
Target sequence (Q2TB90 whole entry, looked up): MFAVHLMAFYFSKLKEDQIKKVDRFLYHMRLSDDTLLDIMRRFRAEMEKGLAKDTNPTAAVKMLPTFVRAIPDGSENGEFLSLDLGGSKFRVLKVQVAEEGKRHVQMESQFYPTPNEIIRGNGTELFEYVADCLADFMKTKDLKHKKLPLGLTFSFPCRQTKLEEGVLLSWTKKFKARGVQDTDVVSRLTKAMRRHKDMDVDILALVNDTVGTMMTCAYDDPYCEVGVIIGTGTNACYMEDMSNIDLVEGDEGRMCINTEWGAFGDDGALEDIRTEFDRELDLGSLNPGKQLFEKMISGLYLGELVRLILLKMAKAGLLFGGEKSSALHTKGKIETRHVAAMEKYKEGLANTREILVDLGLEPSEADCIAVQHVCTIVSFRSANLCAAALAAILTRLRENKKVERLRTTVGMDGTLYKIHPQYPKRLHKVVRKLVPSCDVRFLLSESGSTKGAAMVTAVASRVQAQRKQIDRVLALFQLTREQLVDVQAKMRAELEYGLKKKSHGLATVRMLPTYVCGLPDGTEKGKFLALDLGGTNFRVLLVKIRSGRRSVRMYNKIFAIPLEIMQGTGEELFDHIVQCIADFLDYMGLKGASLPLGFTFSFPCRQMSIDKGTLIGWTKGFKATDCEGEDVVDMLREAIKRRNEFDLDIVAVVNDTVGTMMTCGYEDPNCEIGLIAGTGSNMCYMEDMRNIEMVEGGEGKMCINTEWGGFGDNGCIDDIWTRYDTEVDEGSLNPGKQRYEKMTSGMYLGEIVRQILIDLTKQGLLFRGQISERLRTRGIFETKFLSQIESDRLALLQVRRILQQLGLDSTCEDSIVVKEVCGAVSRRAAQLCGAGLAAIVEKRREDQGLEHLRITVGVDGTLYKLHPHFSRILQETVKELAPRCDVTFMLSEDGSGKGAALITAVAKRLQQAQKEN
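Assay system – recombinant HKDC1 (HK5) hexokinase enzyme, produced in-house · Input – HKDC1 at 5 µg/mL · Reagent – glucose plus 1 mM ATP as hexokinase substrates · Timing – 90 min reaction incubation at room temperature, dark · Measured by – G6PDH/diaphorase-coupled fluorescence, 1 mM NADP, 100 µM resazurin, 525/613 nm · Benchmarks – DMSO-enzyme wells negative, buffer-substituted wells positive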
Neddyl block = inhibitors of cullin neddylation, primary screen, biochemical, TR-FRET, uHTS, NAE and Ubc12; NEDD8-conjugating enzyme Ubc12 (Homo sapiens) + NEDD8-activating enzyme E1 regulatory …; inhibition, % at 25 µM; 360,000 compounds, 0.58% hits; in the data active means inhibition above about 36%
Neddyl inh conf = blockade of NEDD8 conjugation to cullin – biochemical, TR-FRET, single concentration, confirmation; shares compounds with Neddyl block; TR-FRET cullin neddylation biochemical assay; calls only at 25 µM; 1,800 compounds, 13% hits; AID 652217, 2013; in the data active means inhibition above about 40%;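 further: neddylation substrate is the cullin 1 ring ligase complex with SKP2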
* = called active by the depositor; i = inactive; x = not tested or not shown; + = active, no number. An excerpt weighted towards active compounds, which were near 2.2% of everything screened.

SMILES	PfGluPho inh	M18AAP inhibitor	HKDC1 inhibitor	Neddyl block	Neddyl inh conf
Cc1ccc(OCCSc2nnc(-c3cccs3)n2C)cc1	12	1	0	-1	x
Nc1nc(-c2ccccc2)nn1C(=O)c1ccco1	-7	-6	0	x	x
Cc1cc(C)c(C)c(S(=O)(=O)Nc2ccccc2C(=O)NCCCn2ccnc2)c1C	-5	0	2	38*	x
CCc1ccc(-c2csc(NC(=O)C3CC(=O)N(c4ccc5c(c4)OCCO5)C3)n2)cc1 (stereo not given)	31	-2	-7	53*	i
COc1cc(/C=C(\C#N)C(N)=O)ccc1OCc1c(C)no[n+]1[O-]	16	-6	-3	-11	x
Cc1ccc2c(c1)COc1c3ccc(C(=O)NC(C)C)cc3nn1-2	9	x	-1	51*	+
CC(C)c1cccc(-c2csc(C(O)c3ccco3)n2)c1 (stereo not given)	x	x	x	-4	x
Nc1c(C(=O)Nc2ccccc2)c2nc3ccccc3nc2n1CCCN1CCOCC1	26	-3	10	57*	+
Cc1ccc(C(O)c2ncc(-c3cccc4ccccc34)[nH]2)cc1F (stereo not given)	x	x	x	42*	i
O=C(O)c1ccccc1NS(=O)(=O)c1ccc2c(c1)OCCO2	-28	-1	-12	43*	x
C/C=C/c1cccc(-c2nc(C(=O)N3CCN(C)CC3)cc3c2[C@@H](CCO)N(C(=O)NC(C)C)C3)c1	x	x	x	-4	x
COc1ccc(OC)c(/C=N/Nc2cc(C)nc(N3CCOCC3)n2)c1	9	-2	-4	39*	i
CC(C)C(NC(=O)c1ccc(F)cc1)C(=O)N1CCN(C(=O)c2ccco2)CC1 (stereo not given)	0	x	-5	-12	x
Cc1cc(C=O)c(C)c2c1[nH]c1ccccc12	56	x	2	40*	i
Cc1ccc(-c2[nH]c3ccccc3c2SCCN)cc1	24	0	-5	46*	i
COc1ccc(-c2ccc3c(c2)C2CC3CCN2C(=O)C(C)(C)C)cc1 (stereo not given)	-7	x	-3	0	x
c1ccc(Cn2c(-c3ccccc3)nc3nc4ccccc4nc32)cc1	8	-2	-8	44*	i
COc1ccc2nc(CC(C)(C)CC(=O)O)c[n+]([O-])c2c1	-3	-3	-2	51*	x
Cc1ccc(SCc2c(C(=O)N/N=C/c3ccc4c(c3)OCO4)nnn2-c2nonc2N)cc1	-5	9	-4	32	x
CCOc1ccc(Nc2nc3ccccc3n3nnnc23)cc1	17	-5	-4	40*	x
O=C1CC2(CCCCC2)Oc2ccc(Cl)cc21	-8	x	-1	28*	i
CCc1cc(C(c2ccc(OC)c(OC)c2)N2CCOCC2)c(NC(=O)c2ccccc2)s1 (stereo not given)	3	-6	0	53*	i
CC(=O)N1CC(C)Oc2ccc(S(=O)(=O)NC(CC(=O)O)c3ccccc3)cc21 (stereo not given)	-19	-4	-4	-2	x
COc1ccc(C2C=C(c3ccc(C)cc3)Nc3ncnn32)cc1 (stereo not given)	2	16	12	x	x
Cc1ccc(NC(=O)/C(=C\c2ccc([N+](=O)[O-])cc2)NC(=O)c2ccccc2)cc1	-18	-2	-3	-10	x
SMILES	PfGluPho inh	M18AAP inhibitor	HKDC1 inhibitor	Neddyl block	Neddyl inh conf
CCCCC1=CC2=CC(=O)C(C)(OC(=O)CC)C(=O)C2=CN1CCc1ccccn1 (stereo not given)	24	x	11	38*	i
COc1cc(C(C[N+](=O)[O-])c2c(-c3ccccc3)cc3ccccn23)cc(OC)c1OC (stereo not given)	7	9	0	5	x
CC(Oc1cccc(Br)c1)C(=O)NNC(=O)CCS(=O)(=O)c1ccccc1 (stereo not given)	-10	x	-3	8	x
O=C(COc1ccc2c3c(c(=O)oc2c1)CCCC3)NCCN1CCOCC1	23	-2	-3	52*	i
CC1Oc2ccccc2C=C1/C=N/NC(=O)c1ccccc1 (stereo not given)	18	3	-11	x	x
COc1cccc(-c2nc(C#N)c(N3CCN(C(=O)c4ccco4)CC3)o2)c1	12	0	-2	56*	i
COc1ccccc1NC(=O)C(C)OC(=O)C(C)SCC(=O)Nc1ccc(C)cc1 (stereo not given)	11	x	0	0	x
CC(=O)Nc1nonc1-c1nc2ccccc2n1CCC#N	-3	-1	-1	45*	i
C=CCn1c(=N)c(S(=O)(=O)c2ccc(C)c(C)c2)cc2c(=O)n3ccccc3nc21	-10	-1	0	47*	i
N#Cc1c(-c2ccc(Cl)cc2)cc(-c2ccccc2)nc1SCC(=O)O	-8	-2	10	-79	x
CC(=O)c1ccc2c(c1)N(C)c1ccccc1S2	8	-6	0	14	x
Cc1cc(C(=O)N2CCN(c3ccc(F)cc3)CC2)on1	11	-1	-6	2	x
Cc1ccc(C(O)c2ncc(-c3ccccc3C)[nH]2)cc1F (stereo not given)	x	x	x	-5	x
CC(C)OC(=O)C(C#N)c1nc2ccccc2nc1N1CCCC1 (stereo not given)	-5	-7	-5	41*	i
CCN=c1scc(C)n1/N=C/c1ccsc1	17	5	-5	0	x
CC(=O)c1ccc2c(c1)c(C#N)c1ccccc1[n+]2[O-]	-9	9	12	41*	+
Cc1nnc(N/N=C/c2ccccc2F)n1N	29	8	-4	-2	x
O=C(CN1C(=O)/C(=C/c2ccco2)SC1=S)Nc1ccc(O)c(C(=O)O)c1	-35	24	17	24	x
CCOc1ccccc1NC(=O)CN1c2cccc3cccc(c23)S1(=O)=O	24	x	16	44*	x
CCc1ccc2c(c1)C(=O)C[C@]1(CCC[C@H](C)C1)O2	5	x	-2	26*	i
Cc1cc(=O)oc2cc(OCC(=O)NCCCN3CCOCC3)ccc12	1	-17	-6	21	x
O=S(=O)(c1ccccc1)N1CCCCC1CCc1ccccc1 (stereo not given)	-1	x	5	-5	x
COc1cccc([C@@H]2CC=C(C(=O)O)[C@H](c3ccc(F)cc3)N2S(=O)(=O)c2ccc(C)cc2)c1	11	x	3	38*	i
CCC(C(=O)N1CCC(C(N)=O)CC1)n1nc(C)n2c(cc3occc32)c1=O (stereo not given)	13	0	-4	4	x
CS(=O)(=O)Nc1ccc(C2=NN(C(=O)c3ccco3)C(c3ccccc3)C2)cc1 (stereo not given)	20	4	-2	41*	i
CC(C)NCC(O)COCCOc1ccc(Cl)cc1 (stereo not given)	-1	-7	0	76*	i
Cc1cc(=O)oc2cc(OCC(=O)N3CCOCC3)c(Cl)cc12	10	x	-3	x	x
CC1(c2ccc(Cl)cc2)NC(=O)N(CC(=O)N2CCN(C(=O)c3cccs3)CC2)C1=O (stereo not given)	1	x	x	1	x
